Molecules are shown by their SMILES. Bounds are passed on as bounds.

The results in this text go back to ChEMBL document CHEMBL1955814, “Tailoring of integrin ligands: probing the charge capability of the metal ion-dependent adhesion site” (J Med Chem, 2012).

Data set [1] deals with Integrin alpha-IIb/beta-3 (Homo sapiens, UniProt P05106+P08514). As to the kind of experiment: Displacement of extracellular matrix protein fibrinogen from human integrin alpha2bbeta3 after 1 hr by competitive ELISA. It is filed as protein-complex assay. The essentials: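 Plates coated overnight at 4 °C with 10 μg/mL fibrinogen in carbonate buffer pH 9.6, blocked with 1% BSA in Tris buffer containing 1 mM Ca2+, Mg2+ and Mn2+. Inhibitor (0.00013−10 μM final) plus 2.5 μg/mL final soluble human αIIbβ3 for 1 h at RT. Bound integrin detected with anti-CD41b and peroxidase secondary antibody, A450.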
Integrin alpha-IIb/beta-3, sequence (P05106 27-788 limits assumed): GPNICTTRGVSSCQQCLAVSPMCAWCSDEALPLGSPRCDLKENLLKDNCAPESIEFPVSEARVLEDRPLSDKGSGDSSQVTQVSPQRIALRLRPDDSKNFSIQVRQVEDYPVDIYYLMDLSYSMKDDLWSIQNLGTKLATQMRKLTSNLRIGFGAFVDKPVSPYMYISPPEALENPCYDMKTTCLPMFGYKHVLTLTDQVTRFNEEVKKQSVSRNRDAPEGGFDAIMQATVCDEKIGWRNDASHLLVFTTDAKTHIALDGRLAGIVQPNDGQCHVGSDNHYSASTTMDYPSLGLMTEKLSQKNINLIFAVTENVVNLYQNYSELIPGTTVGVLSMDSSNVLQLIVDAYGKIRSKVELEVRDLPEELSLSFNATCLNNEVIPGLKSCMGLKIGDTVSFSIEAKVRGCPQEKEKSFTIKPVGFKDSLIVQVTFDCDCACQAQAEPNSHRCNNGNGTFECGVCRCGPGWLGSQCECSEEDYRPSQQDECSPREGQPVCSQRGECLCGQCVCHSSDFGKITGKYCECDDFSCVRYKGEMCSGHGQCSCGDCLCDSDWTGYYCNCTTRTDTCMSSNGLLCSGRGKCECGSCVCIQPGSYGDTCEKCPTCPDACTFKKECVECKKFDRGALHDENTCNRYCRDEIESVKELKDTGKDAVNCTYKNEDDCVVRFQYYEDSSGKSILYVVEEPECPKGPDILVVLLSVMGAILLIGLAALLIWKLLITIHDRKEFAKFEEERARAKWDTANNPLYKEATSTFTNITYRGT
Integrin alpha-IIb/beta-3, sequence (P08514 32-887 limits assumed): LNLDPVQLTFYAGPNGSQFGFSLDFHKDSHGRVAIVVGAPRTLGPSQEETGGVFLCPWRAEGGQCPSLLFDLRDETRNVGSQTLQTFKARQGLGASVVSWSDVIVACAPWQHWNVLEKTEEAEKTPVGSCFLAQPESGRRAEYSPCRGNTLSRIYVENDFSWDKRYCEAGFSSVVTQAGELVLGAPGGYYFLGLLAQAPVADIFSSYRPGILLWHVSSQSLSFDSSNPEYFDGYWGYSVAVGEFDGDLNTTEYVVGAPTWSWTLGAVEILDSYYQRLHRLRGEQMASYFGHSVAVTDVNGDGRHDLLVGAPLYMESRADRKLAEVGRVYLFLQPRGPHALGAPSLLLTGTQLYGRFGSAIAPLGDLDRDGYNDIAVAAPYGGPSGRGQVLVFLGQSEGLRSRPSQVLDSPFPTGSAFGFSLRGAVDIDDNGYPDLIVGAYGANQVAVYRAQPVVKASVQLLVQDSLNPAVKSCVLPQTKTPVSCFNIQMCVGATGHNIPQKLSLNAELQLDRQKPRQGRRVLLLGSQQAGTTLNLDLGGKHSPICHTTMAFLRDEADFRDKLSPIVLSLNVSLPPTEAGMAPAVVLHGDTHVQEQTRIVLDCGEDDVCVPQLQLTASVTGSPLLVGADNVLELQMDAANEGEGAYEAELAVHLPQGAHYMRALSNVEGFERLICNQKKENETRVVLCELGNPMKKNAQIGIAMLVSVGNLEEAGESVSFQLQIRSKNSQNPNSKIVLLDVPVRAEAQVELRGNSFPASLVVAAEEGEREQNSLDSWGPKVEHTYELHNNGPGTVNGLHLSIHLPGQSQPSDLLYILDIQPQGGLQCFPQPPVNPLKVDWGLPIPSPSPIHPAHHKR
Integrin alpha-IIb/beta-3, sequence (P08514 891-1039 limits assumed): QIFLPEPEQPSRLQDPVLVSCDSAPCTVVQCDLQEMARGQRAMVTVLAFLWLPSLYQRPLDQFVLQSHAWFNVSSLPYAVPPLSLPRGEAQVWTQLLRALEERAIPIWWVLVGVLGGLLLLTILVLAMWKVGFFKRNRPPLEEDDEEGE
For orientation: In an ELISA, binding on a coated surface is turned into a signal by an enzyme label.

Data set [2] in a line: Apparent permeability across human Caco2 cells after 30 to 150 mins. It is filed as ADME, cell-based. The settings on record: Caco-2. The essentials:
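Caco-2 monolayers, passage 52−60, grown 21−23 days on polycarbonate inserts (0.4 μm pores, 1.1 cm²) until TEER stable at 300−500 Ω cm². Apical-to-basolateral transport at 37 °C with shaking after 30 min buffer preincubation. Basolateral samples at 30, 60, 90, 120 and 150 min, replaced with fresh buffer. Mass balance done per compound.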

As to `O=C(NC[C@H](NS(=O)(=O)c1ccccc1)[PH](=O)O)c1ccc(OCCC2CCNCC2)cc1`, the IC50 (in general, the midpoint of a concentration-inhibition curve) in data set [1] (read-out: IC50) was found to be 1.2 nM. Moreover, in data set [2], the Papp (commonly the rate of passage across a membrane or cell layer, normalised by area and donor concentration) is < 0.01 ×10⁻⁶ cm/s.
The matching figures for `O=C(NC[C@@H](NS(=O)(=O)c1ccccc1)[PH](=O)O)c1ccc(OCCC2CCNCC2)cc1`: 6.3 nM and < 0.01 ×10⁻⁶ cm/s.
The matching figures for `O=C(NC[C@H](NS(=O)(=O)c1ccccc1)P(=O)(O)O)c1ccc(OCCC2CCNCC2)cc1`: 22.7 nM and < 0.01 ×10⁻⁶ cm/s.
The matching figures for `O=C(NC[C@@H](NS(=O)(=O)c1ccccc1)P(=O)(O)O)c1ccc(OCCC2CCNCC2)cc1`: 136 nM and < 0.01 ×10⁻⁶ cm/s.
Consider `COP(=O)(O)[C@H](CNC(=O)c1ccc(OCCC2CCNCC2)cc1)NS(=O)(=O)c1ccccc1`, for which the IC50 in data set [1] (read-out: IC50) is 3.3 nM. Moreover, the Papp in data set [2] is < 0.01 ×10⁻⁶ cm/s.
As for `COP(=O)(O)[C@@H](CNC(=O)c1ccc(OCCC2CCNCC2)cc1)NS(=O)(=O)c1ccccc1`, the IC50 in data set [1] (read-out: IC50) turned out to be 1150 nM.
The same measure, in the same setting: under `O=C(NC[C@H](NS(=O)(=O)c1ccccc1)P(O)(O)=S)c1ccc(OCCC2CCNCC2)cc1` stands 62.5 nM.
Regarding `O=C(NC[C@@H](NS(=O)(=O)c1ccccc1)P(O)(O)=S)c1ccc(OCCC2CCNCC2)cc1`, the IC50 in data set [1] (read-out: IC50) is 1320 nM.
The same measure, in the same setting: next, `O=C(NC[C@@H](NS(=O)(=O)c1ccccc1)C(=O)O)c1ccc(OCCC2CCNCC2)cc1`: 4.4 nM.
With `COP(=O)(OC)[C@H](CNC(=O)c1ccc(OCCC2CCNCC2)cc1)NS(=O)(=O)c1ccccc1`, the IC50 entry in data set [1] is reported as “Not Active”.
Still for that read-out and setting: next, `COP(=O)(OC)[C@@H](CNC(=O)c1ccc(OCCC2CCNCC2)cc1)NS(=O)(=O)c1ccccc1`: “Not Active”.
Take `O=C(NC[C@H](NS(=O)(=O)c1ccccc1)C(=O)O)c1ccc(OCCC2CCNCC2)cc1`: the IC50 in data set [1] (read-out: IC50) was 0.81 nM.
For `OC[C@@H](O)[C@@H](O)[C@H](O)[C@H](O)CO` [MANNITOL], in data set [2], the Papp turned out to be 2.4 ×10⁻⁶ cm/s.
Still for that read-out and setting: next, `CCCCS(=O)(=O)N[C@@H](Cc1ccc(OCCCCC2CCNCC2)cc1)C(=O)O` [TIROFIBAN]: < 0.01 ×10⁻⁶ cm/s.
